According to paper PMC2556891 (ACS chemical biology, 2008):
Substitutions are numbered along the chain they refer to.

How the values were obtained:
ClC-ec1 = ClC-ec1 (Escherichia coli, UniProt P37019); assay: Chloride flux assay with ClC-ec1 reconstituted in vesicles; type: biochemical
ClC-0 [1] = molecular target: T1, ClC-0 (Torpedo marmorata, UniProt P21564); assay: ClC-0 currents, inside-out patches from Xenopus oocytes; type: cell-based; details: intracellular application, various concentrations
T1 sequence (P21564 1-805): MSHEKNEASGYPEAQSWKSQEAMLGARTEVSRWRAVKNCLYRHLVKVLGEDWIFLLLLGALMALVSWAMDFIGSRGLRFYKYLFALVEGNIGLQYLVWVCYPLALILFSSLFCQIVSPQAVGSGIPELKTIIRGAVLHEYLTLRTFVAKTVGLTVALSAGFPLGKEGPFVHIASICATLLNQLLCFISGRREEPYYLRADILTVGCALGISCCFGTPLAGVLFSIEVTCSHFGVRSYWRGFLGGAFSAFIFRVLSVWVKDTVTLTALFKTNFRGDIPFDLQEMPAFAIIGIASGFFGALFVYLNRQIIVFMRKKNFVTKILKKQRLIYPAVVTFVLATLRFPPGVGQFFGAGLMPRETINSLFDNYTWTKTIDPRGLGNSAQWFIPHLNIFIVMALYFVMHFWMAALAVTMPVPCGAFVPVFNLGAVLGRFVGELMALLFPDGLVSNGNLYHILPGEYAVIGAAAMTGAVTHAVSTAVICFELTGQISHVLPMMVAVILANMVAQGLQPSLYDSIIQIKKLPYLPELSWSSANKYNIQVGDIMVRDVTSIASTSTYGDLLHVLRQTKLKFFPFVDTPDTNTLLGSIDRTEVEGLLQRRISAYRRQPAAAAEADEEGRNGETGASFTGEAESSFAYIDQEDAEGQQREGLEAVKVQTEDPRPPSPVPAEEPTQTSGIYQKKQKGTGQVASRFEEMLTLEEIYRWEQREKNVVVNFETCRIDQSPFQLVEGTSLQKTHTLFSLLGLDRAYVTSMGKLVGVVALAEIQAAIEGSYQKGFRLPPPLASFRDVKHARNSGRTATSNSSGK
Outline: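 Defolliculated Xenopus oocytes injected with 27.5 nL ClC-0 RNA (~500 ng/μL) and kept at 16 °C for 2-7 days. Test compound delivered by microfluidic switching. Holding at 0 mV; every 5 s step to +50 mV (50 ms) then −100 mV (50 ms). Instantaneous −100 mV current taken over time as I/Io; initial inhibition rate fitted; 3-5 oocytes; mean ± SEM.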

ClC-Ka = molecular target: T2, ClC-Ka (Homo sapiens, UniProt P51800); details: cited from earlier work
T2 sequence (P51800 1-687): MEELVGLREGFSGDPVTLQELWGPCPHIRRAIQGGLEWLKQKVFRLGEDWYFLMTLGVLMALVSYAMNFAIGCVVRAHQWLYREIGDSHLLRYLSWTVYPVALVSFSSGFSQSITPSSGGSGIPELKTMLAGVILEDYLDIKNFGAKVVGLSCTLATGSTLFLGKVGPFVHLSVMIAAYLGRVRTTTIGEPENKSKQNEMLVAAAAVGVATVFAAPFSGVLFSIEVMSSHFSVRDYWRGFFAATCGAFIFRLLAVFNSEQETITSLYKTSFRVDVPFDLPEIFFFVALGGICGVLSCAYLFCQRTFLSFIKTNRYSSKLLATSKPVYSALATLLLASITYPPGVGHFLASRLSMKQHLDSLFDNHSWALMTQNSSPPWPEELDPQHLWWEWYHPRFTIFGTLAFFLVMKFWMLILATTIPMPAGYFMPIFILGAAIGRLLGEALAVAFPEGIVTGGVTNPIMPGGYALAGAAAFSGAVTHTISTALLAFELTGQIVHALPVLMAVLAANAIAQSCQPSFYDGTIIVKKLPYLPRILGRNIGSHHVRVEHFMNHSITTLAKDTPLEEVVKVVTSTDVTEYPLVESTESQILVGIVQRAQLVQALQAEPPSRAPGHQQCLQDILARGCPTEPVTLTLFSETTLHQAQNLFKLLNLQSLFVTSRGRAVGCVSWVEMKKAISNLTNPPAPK
T2 sequence (Q8WZ55 1-320 Y98A partner): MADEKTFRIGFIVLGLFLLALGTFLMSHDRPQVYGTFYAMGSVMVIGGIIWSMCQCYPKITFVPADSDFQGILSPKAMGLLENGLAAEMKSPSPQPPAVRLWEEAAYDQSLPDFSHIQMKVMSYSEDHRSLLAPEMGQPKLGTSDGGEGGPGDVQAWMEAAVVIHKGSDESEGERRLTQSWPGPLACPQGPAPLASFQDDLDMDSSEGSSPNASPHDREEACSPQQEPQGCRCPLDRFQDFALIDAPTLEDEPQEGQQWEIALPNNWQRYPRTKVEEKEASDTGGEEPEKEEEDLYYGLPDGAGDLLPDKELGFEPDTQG

ClC-0 [2] = molecular target: T1, ClC-0; details: cited from earlier work
ClC-Ka N68D = molecular target: T3, ClC-Ka N68D (Homo sapiens, UniProt P51800, N68D); details: cited from earlier work
T3 sequence (P51800 1-687 N68D): T2 sequence (P51800 1-687) with N68D
T3 sequence (Q8WZ55 1-320 Y98A partner): T2 sequence (Q8WZ55 1-320 Y98A partner)

[3] = Stability of DIDS in aqueous solution by reversed-phase HPLC; type: physicochemical
[4] = Hill fit of ClC-ec1 chloride flux inhibition

ClC-ec1, sequence (P37019 whole entry): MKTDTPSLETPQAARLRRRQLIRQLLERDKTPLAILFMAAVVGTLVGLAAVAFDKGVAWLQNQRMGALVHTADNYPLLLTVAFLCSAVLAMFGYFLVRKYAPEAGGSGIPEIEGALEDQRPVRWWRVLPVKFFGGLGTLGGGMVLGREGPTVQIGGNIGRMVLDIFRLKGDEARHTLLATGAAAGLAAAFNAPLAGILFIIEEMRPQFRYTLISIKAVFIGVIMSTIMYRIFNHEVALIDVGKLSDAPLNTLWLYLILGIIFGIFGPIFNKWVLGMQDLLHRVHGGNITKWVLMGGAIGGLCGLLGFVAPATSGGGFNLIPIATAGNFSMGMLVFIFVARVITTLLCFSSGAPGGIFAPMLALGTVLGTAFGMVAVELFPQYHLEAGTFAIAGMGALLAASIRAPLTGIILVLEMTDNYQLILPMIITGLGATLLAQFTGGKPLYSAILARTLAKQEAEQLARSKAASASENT

| Structure (SMILES) | effect on ClC-ec1 activity (ClC-ec1; at concentrations as high as 2 mM) | effect on ClC-0 (ClC-0 [1]) | (A/Ao)max (ClC-ec1; [4]) | Hill coefficient n (ClC-ec1; [4]) | reversibility of ClC-Ka inhibition from the extracellular side (ClC-Ka) | reversibility of ClC-0 inhibition (ClC-0 [2]) | decrease of apparent affinity by N68D mutation in ClC-Ka (ClC-Ka N68D) [fold] | stability in aqueous solution (reversed-phase HPLC) ([3]; after 3 h in aqueous solution) | stability in solution (HPLC) ([3]; after 48 h) | stability in solution (HPLC) ([3]; within 24 h in solution) |
| --- | --- | --- | --- | --- | --- | --- | --- | --- | --- | --- |
| Nc1ccc(C=Cc2ccc(N)cc2S(=O)(=O)O)c(S(=O)(=O)O)c1 [DADS, 4,4′-diaminostilbene-2,2′-disulfonic acid] | does not affect | no effect | – | – | – | – | – | – | – | – |
| O=S(=O)(O)c1cc(N=C=S)ccc1C=Cc1ccc(N=C=S)cc1S(=O)(=O)O [DIDS, 4,4′-diisothiocyanatostilbene-2,2′-disulfonic acid] | – | – | 1.08 | 2 | slowly reversible | irreversible | 10 | single peak | no DIDS was apparent | partially decomposed |
